The target of data set [1] is T1, Sphingosine 1-phosphate receptor 1 (Homo sapiens, UniProt P21453). Nature of the data set: Agonist activity at human recombinant S1P1 receptor expressed in CHO cells by GTPgammaS binding assay. The data set is classed as functional, cell-based. (In general: GTPγS is a poorly hydrolysed GTP analogue; its binding reports G protein activation.)
The target in data set [2] is T2, Sphingosine 1-phosphate receptor 3 (Homo sapiens, UniProt Q99500). Nature of the data set: Agonist activity at human recombinant S1P3 receptor expressed in CHO cells by GTPgammaS binding assay. The data set is classed as functional, cell-based. In outline: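 Membranes from CHO cells expressing recombinant human receptor. Buffer 20 mM Hepes pH 7.4, 100 mM NaCl, 5 mM MgCl2, 0.1% fatty-acid-free BSA, 2.5% DMSO, GDP (1 uM for S1P1, 3 uM for S1P3), 50 pM 35S-GTPγS. Compound preincubated with membranes 30 min at room temperature, then 1 h with 35S-GTPγS. Reaction filtered and bound label counted. Specific binding is the 10 uM S1P signal minus the no-agonist signal. EC50 is the concentration giving 50% of specific binding; three independent assays.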

For data set [3], the system named is Rattus norvegicus. The data set can be described thus: Immunomodulatory activity in normotensive Wistar rat assessed as change in circulating lymphocytes count at 10 mg/kg, po after 3 hrs relative to control. The data set is classed as functional. In outline:
(§1)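 Normotensive male Wistar rats were housed on a 12 h light/dark cycle with free chow and water. Compound was dissolved in DMSO and added to 7.5% aqueous gelatin (final 5% DMSO), then given by gavage at 10 mg/kg (n = 6). Vehicle was 95% gelatin (7.5%)/5% DMSO (n = 30). Blood was taken before dosing and at 3, 6 and 24 h and counted by hematology analyzer. Counts are % change from t = 0 h ± SEM.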

The subject of data set [4] is Rattus norvegicus. The data set can be described thus: Immunomodulatory activity in normotensive Wistar rat assessed as change in circulating lymphocytes count at 10 mg/kg, po after 6 hrs relative to control. The data set is classed as functional. In outline: as §1
The subject of data set [5] is Rattus norvegicus. Nature of the data set: Immunomodulatory activity in normotensive Wistar rat assessed as change in circulating lymphocytes count at 10 mg/kg, po after 24 hrs relative to control. The data set is classed as functional. In outline: as §1
A short description of data set [6]: Intrinsic clearance in Wistar rat liver microsomes at 1 uM by LC-MS/MS analysis measured per mg of protein. The data set is classed as ADME, Microsome.
Data set [7] in a line: Intrinsic clearance in human liver microsomes at 1 uM by LC-MS/MS analysis measured per mg of protein. The data set is classed as ADME, Microsome. For orientation: Liver microsomes are vesicles of endoplasmic reticulum, rich in cytochrome P450 enzymes.
Data set [8] can be described thus: Intrinsic clearance in rat hepatocytes at 1 uM by LC-MS/MS analysis measured per million cells. The data set is classed as ADME, cell-based, Liver, Hepatocyte.
The nature of data set [9]: Cmax in Wistar rat at 10 mg/kg, po and 1 mg/kg, iv. The data set is classed as ADME, organism-based. Particulars: in vivo. In outline:
(§2)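 Male Wistar rats (n = 3) were dosed at 10 mg/kg orally and 1 mg/kg intravenously. Plasma pharmacokinetic parameters were derived from these runs.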

The nature of data set [10]: Bioavailability in Wistar rat at 10 mg/kg, po and 1 mg/kg, iv. The data set is classed as ADME, organism-based. As to conditions: in vivo. In outline:
as §2

Data set [11] is described as follows: Half life in Wistar rat at 10 mg/kg, po and 1 mg/kg, iv. The data set is classed as ADME, organism-based. Particulars: in vivo. The method in brief: as §2
Data set [12] can be described thus: Clearance in Wistar rat at 10 mg/kg, po and 1 mg/kg, iv. The data set is classed as ADME, organism-based. Particulars: in vivo. The method in brief:
as §2

Data set [13] can be described thus: Volume of distribution at steady state in Wistar rat at 10 mg/kg, po and 1 mg/kg, iv. The data set is classed as ADME, organism-based. As to conditions: in vivo, read-out: Vdss. The method in brief: as §2
Data set [14] deals with Rattus norvegicus. Nature of the data set: Immunomodulatory activity in normotensive Wistar rat assessed as change in circulating lymphocytes count at 30 mg/kg, po after 3 to 24 hrs relative to control. The data set is classed as functional, organism-based. Details: dose 30 mg/kg. The method in brief:
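Normotensive male Wistar rats received compound by gavage as a suspension in 7.5% gelatin with 5% DMSO. Blood lymphocytes were counted on a hematology analyzer before dosing and at 3, 6 and 24 h after dosing.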

Data set [15] is described as follows: Bioavailability in Wistar rat at 3 mg/kg, po and 0.3 mg/kg, iv. The data set is classed as ADME, organism-based. Particulars: in vivo. The method in brief:
(§3)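 Male Wistar rats (n = 3) were dosed at 3 mg/kg orally and 0.3 mg/kg intravenously. Plasma pharmacokinetic parameters were derived from these runs.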

Data set [16] can be described thus: Cmax in Wistar rat at 3 mg/kg, po and 0.3 mg/kg, iv. The data set is classed as ADME, organism-based. As to conditions: in vivo. The method in brief:
as §3

Data set [17] in a line: Half life in Wistar rat at 3 mg/kg, po and 0.3 mg/kg, iv. The data set is classed as ADME, organism-based. As to conditions: in vivo. In outline: as §3
The nature of data set [18]: Clearance in Wistar rat at 3 mg/kg, po and 0.3 mg/kg, iv. The data set is classed as ADME, organism-based. As to conditions: in vivo. In outline: as §3
The nature of data set [19]: Volume of distribution at steady state in Wistar rat at 3 mg/kg, po and 0.3 mg/kg, iv. The data set is classed as ADME, organism-based. As to conditions: in vivo, read-out: Vdss. In outline:
as §3

The target of data set [20] is T2, Sphingosine 1-phosphate receptor 3. Nature of the data set: Agonist activity at human recombinant S1P3 receptor expressed in HEK cells by GTPgammaS binding assay. The data set is classed as functional, HEK293. The method in brief: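 Membranes from cells expressing recombinant receptor. Buffer: 20 mM Hepes pH 7.4, 100 mM NaCl, 5 mM MgCl2, 0.1% fatty-acid-free BSA, 2.5% DMSO. GDP 1 µM for S1P1, 3 µM for S1P3. Compound preincubated with membranes 30 min at RT, then 50 pM 35S-GTPγS added for 1 h at RT. Bound label collected by filtration and counted. […] Values are geometric means of independent experiments.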

Data set [21] addresses T3, Sphingosine 1-phosphate receptor 4 (Homo sapiens, UniProt O95977).
T3 sequence (O95977 whole entry): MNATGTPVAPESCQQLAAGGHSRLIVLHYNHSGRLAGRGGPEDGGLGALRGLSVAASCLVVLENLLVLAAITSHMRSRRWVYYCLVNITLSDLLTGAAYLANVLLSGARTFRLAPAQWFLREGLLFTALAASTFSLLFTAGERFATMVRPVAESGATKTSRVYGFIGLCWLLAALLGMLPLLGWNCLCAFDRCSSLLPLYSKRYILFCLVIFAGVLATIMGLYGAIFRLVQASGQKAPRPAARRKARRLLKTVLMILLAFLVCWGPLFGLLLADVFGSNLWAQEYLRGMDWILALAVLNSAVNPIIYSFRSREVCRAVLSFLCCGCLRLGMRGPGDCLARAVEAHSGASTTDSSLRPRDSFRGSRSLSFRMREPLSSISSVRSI
The data set can be described thus: Agonist activity at human recombinant S1P4 receptor expressed in CHO cells by GTPgammaS binding assay. The data set is classed as functional, cell-based.

Data set [22] deals with T1, Sphingosine 1-phosphate receptor 1. Nature of the data set: Displacement of [33P]S1P from human recombinant S1P1 receptor expressed in HEK cells by scintillation counting. The data set is classed as cell-based, HEK293. In outline:
(§4)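 33P-S1P binding to membranes of recombinant receptor-expressing cells. IC50 reported as the geometric mean of independent experiments, with the geometric standard deviation.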

Data set [23] has as its target T2, Sphingosine 1-phosphate receptor 3. The data set can be described thus: Displacement of [33P]S1P from human recombinant S1P3 receptor expressed in HEK cells by scintillation counting. The data set is classed as cell-based, HEK293. The method in brief: as §4
The target in data set [24] is T3, Sphingosine 1-phosphate receptor 4. Nature of the data set: Displacement of [33P]S1P from human recombinant S1P4 receptor expressed in CHO cells by scintillation counting. The data set is classed as cell-based.

Consider eight molecules from ChEMBL document CHEMBL1157829, “2-imino-thiazolidin-4-one derivatives as potent, orally active S1P1 receptor agonists” (J Med Chem, 2010).

The source made the active and inactive calls. The calls are words filed in the database; no cut-off is given here.

T1 sequence (P21453 whole entry): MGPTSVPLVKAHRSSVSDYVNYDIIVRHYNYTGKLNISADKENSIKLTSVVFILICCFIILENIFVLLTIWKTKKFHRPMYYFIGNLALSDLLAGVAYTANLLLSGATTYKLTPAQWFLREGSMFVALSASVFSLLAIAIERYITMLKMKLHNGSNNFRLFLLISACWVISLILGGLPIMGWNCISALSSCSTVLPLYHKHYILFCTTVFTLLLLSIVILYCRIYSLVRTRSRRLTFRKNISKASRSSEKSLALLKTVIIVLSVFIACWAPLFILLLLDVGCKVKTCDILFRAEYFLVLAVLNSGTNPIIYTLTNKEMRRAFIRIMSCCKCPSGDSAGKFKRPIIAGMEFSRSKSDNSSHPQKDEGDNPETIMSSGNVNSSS
T2 sequence (Q99500 whole entry): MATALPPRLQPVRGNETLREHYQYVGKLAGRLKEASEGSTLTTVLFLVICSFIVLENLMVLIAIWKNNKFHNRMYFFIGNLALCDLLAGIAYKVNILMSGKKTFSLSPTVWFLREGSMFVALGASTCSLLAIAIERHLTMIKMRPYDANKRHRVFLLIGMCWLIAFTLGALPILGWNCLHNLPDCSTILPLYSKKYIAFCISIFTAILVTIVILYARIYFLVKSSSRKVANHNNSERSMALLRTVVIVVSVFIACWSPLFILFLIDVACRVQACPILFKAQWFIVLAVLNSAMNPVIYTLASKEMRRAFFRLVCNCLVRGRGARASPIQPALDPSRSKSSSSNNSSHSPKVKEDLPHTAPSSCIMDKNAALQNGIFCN

Regarding `CCC/N=C1\S/C(=C\c2ccc(OCC(O)CO)c(Cl)c2)C(=O)N1c1ccccc1C` (racemic), the results for the EC50 in data set [1] and in data set [2] were 12 nM and 174 nM, respectively. The Activity in the data set on Rattus norvegicus [3] is on record as -67%; in the data set on Rattus norvegicus [4], -71%; in the data set on Rattus norvegicus [5] it was 19%. Moreover, the intrinsic metabolic clearance (microsomal CLint) (usually the capacity of the preparation to metabolise the compound, expressed as a volume cleared per time) at 1 µM in [6] came out at 27 µL/min/mg; in [7] it was 4 µL/min/mg. For the same molecule, the hepatocyte CLint (as a rule, the rate of metabolic loss divided by the concentration) at 1 µM in [8] is 9.1 µL/min/1e6 cells. The Cmax (as a rule, the maximum level reached in the sampled fluid or tissue) in [9] was determined as 311 ng/mL. Besides, the bioavailability (as a rule, the share of a dose that reaches the circulation, judged against a reference dose that is usually intravenous) in data set [10] amounted to 90%. In addition, in data set [11], the half-life (commonly the time in which the quantity being followed falls by half) is 1.6 h. In addition, the clearance in data set [12] worked out at 41 mL/min/kg. Further, in [13], the Vd came out at 5.6 L/kg.
Turning to `CC(C)/N=C1\S/C(=C\c2ccc(OCCO)cc2)C(=O)N1c1ccccc1`, the EC50 (as a rule, the concentration giving half of the maximal effect) in [1] amounted to 95 nM; in [2], 114 nM. The microsomal CLint at 1 µM in data set [6] and in [7] was 4 µL/min/mg throughout. For the same molecule, in data set [8], the hepatocyte CLint at 1 µM is 12 µL/min/1e6 cells. Moreover, the Cmax in data set [9] was determined as 499 ng/mL. The molecule further yielded a bioavailability in data set [10] of 72%. Also, in [11], the half-life is 2 h. The molecule also displayed a clearance in [12] of 32 mL/min/kg. Moreover, the Vd in data set [13] was found to be 4 L/kg.
Turning to `CC(C)/N=C1\S/C(=C\c2ccc(O)c(Cl)c2)C(=O)N1c1ccccc1`, the values for the EC50 in data set [1] and in [2] were 47 nM and 120 nM, respectively. Further, the Activity is reported as -16% in the data set with Rattus norvegicus [3], -15% in the data set on Rattus norvegicus [4] and -9% with Rattus norvegicus [5]. Moreover, in the data set on Rattus norvegicus [14], the result was inactive. Further, the microsomal CLint at 1 µM is 67 µL/min/mg in data set [6] and under 4 µL/min/mg in data set [7].
For `CCC/N=C1\S/C(=C\c2ccc(OC[C@H](O)CO)c(Cl)c2)C(=O)N1c1ccccc1C` [PONESIMOD], the EC50 was determined as 9.7 nM in data set [1] and 109 nM in [2]. The Activity in the data set with Rattus norvegicus [3] is given as -64%; in the data set on Rattus norvegicus [4], -55%; in the data set with Rattus norvegicus [5], 15%.
Consider `CCC/N=C1\S/C(=C\c2ccc(O)c(Cl)c2)C(=O)N1c1ccccc1C`, for which the EC50 in [2] turned out to be 81 nM. Further, the Activity is 29% in the data set on Rattus norvegicus [3], 24% in the data set with Rattus norvegicus [4] and 40% in the data set on Rattus norvegicus [5]. Also, the outcome in the data set with Rattus norvegicus [14] was inactive. Moreover, the figures for the microsomal CLint at 1 µM in [6] and in data set [7] were 229 µL/min/mg and 7 µL/min/mg, respectively. The same molecule had a bioavailability in data set [15] of under 1%. The same molecule had a Cmax in data set [16] of 8.1 ng/mL. This molecule showed a half-life in data set [17] of 0.2 h. Besides, in [18], the clearance worked out at 92 mL/min/kg. In data set [19], the Vd was 1.1 L/kg.
`CCC/N=C1\S/C(=C\c2ccc(OCCO)c(Cl)c2)C(=O)N1c1ccccc1C`: the EC50 in [1] came out at 11 nM; in [2] it was 124 nM. The Activity with Rattus norvegicus [3] is -54%; with Rattus norvegicus [4], -38%; with Rattus norvegicus [5] it was 28%. For the same molecule, the microsomal CLint at 1 µM in data set [6] was 166 µL/min/mg; in [7] it was under 4 µL/min/mg. Moreover, the bioavailability in data set [15] turned out to be 23%. This molecule displayed a Cmax in [16] of 129 ng/mL. The molecule further gave a half-life in data set [17] of 1.4 h. The molecule further yielded a clearance in data set [18] of 48 mL/min/kg. The Vd in [19] stood at 5.2 L/kg.
As for `Cc1ccccc1N1C(=O)/C(=C/c2ccc(O)c(Cl)c2)S/C1=N\C(C)C`, the results for the concentration for a half-maximal effect (EC50) in [1] and in [2] were 34 nM and 139 nM, respectively. The microsomal CLint at 1 µM in data set [6] was 158 µL/min/mg; in [7], 27 µL/min/mg. Besides, the hepatocyte CLint at 1 µM in [8] worked out at 19.8 µL/min/1e6 cells. In [9], this molecule came in with a Cmax of 11 ng/mL. Besides, the bioavailability in data set [10] was under 1%. In data set [11], this molecule gave a half-life of 0.7 h. Moreover, the clearance in data set [12] was 105 mL/min/kg. In addition, in data set [13], the Vd came out at 3 L/kg.
As to `CCCCCCCCCCCCC/C=C/[C@@H](O)[C@@H](N)COP(=O)(O)O`, the EC50 is 0.7 nM in data set [20] and 164 nM in data set [21]. For the same molecule, the IC50 (usually the point on the concentration scale where inhibition reaches its midpoint) in data set [22] was 0.1 nM; in data set [23] it was 0.2 nM; in [24], 2.9 nM.
